Reference: ChEMBL document CHEMBL5149991 (J Med Chem, 2021)

Columns and labels:
[1] = target: Muscarinic acetylcholine receptor M3 (Homo sapiens, UniProt P20309); test: Displacement of [3H]N-methylscopolamine from human muscarinic acetylcholine M3 receptor stably expressed in CHO cells by radioligand competition binding based analysis; type: cell-based
Procedure, shortened: (§1)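 Whole CHO cells stably expressing hM1–hM5, competed against [3H]N-methylscopolamine. Kd/applied concentrations in nM: M1 0.17/0.2, M2 0.10/0.2, M3 0.12/0.2, M4 0.052/0.1, M5 0.20/0.3.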

[2] = target: T1, Muscarinic acetylcholine receptor M2 (Homo sapiens, UniProt P08172); test: Displacement of [3H]N-methylscopolamine from human muscarinic acetylcholine M2 receptor stably expressed in CHO cells by radioligand competition binding based analysis; type: cell-based; procedure, shortened: as §1
T1 sequence (P08172 whole entry): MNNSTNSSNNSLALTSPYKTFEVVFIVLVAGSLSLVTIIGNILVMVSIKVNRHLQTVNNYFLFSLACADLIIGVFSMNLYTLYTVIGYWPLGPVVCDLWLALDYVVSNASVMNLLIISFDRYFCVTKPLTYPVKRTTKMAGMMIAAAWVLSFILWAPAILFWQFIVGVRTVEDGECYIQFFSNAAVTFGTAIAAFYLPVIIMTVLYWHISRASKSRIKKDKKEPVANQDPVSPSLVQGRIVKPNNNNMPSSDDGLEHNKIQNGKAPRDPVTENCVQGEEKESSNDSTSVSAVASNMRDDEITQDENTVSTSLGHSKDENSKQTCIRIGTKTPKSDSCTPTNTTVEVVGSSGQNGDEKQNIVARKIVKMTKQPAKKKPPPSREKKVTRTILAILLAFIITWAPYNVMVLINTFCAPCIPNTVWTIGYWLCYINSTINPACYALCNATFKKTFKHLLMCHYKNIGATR

[3] = target: T2, Alpha-1A adrenergic receptor (Homo sapiens, UniProt P35348); test: Displacement of [3H]prazosin from human alpha-1A adrenergic receptor stably expressed in HEK293T cell membrane incubated for 2 hrs by scintillation counting analysis; type: cell membranes
T2 sequence (P35348 whole entry): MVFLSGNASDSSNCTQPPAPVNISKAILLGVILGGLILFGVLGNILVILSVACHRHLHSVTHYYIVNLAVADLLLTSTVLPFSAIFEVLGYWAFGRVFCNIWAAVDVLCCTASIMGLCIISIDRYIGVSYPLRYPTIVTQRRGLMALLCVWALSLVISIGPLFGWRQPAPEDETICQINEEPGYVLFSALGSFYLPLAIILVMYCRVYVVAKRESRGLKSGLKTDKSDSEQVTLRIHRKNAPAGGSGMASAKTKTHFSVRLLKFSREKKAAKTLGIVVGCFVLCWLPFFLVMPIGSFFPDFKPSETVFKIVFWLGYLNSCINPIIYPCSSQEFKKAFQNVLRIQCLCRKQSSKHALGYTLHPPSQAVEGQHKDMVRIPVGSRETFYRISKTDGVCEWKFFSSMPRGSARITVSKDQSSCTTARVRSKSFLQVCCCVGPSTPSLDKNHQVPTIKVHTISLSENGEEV

[4] = target: T3, Alpha-2A adrenergic receptor (Homo sapiens, UniProt P08913); test: Displacement of [3H]RX821002 from human alpha-2A adrenergic receptor […] in HEK293T cell membrane incubated for 2 hrs by scintillation counting analysis; type: cell membranes
T3 sequence (P08913 whole entry): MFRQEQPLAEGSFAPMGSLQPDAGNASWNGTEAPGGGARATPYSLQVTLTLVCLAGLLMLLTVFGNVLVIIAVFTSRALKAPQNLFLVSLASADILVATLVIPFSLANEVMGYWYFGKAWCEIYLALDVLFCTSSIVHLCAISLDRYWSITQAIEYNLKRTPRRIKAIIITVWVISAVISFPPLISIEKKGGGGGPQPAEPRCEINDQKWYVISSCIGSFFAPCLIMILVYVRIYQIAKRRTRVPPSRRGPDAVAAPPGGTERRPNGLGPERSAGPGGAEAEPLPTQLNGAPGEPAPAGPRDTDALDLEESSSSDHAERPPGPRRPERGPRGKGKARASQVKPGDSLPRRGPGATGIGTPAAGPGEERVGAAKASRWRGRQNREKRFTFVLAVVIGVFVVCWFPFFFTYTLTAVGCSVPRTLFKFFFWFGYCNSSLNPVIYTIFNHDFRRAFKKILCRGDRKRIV
Procedure, shortened: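 Transiently transfected HEK293T membranes in 50 mM Tris, pH 7.4. α2A: 10 μg/well, 0.5 nM [3H]RX821002, nonspecific with 10 μM RX821002. μOR: 6 μg/well, 0.3 nM [3H]diprenorphine, nonspecific with 10 μM naloxone. Ki from IC50 by Cheng–Prusoff.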

[5] = target: Beta-2 adrenergic receptor (Homo sapiens, UniProt P07550); test: Displacement of [3H]CGP12177 from human beta-2 adrenergic receptor […] in HEK293T cell membrane incubated for 2 hrs by scintillation counting analysis; type: cell membranes
Procedure, shortened: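 Membranes of transiently transfected HEK293T cells in 25 mM HEPES, 5 mM MgCl2, 1 mM EDTA, 0.01% BSA, pH 7.4. β1 at 2 μg/well, β2 at 4 μg/well, with 0.2 nM [3H]CGP12177. Nonspecific binding with 10 μM CGP12177. IC50 converted to Ki by Cheng–Prusoff.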

[6] = target: T4, 5-hydroxytryptamine receptor 1A (Homo sapiens, UniProt P08908); test: Displacement of […] from human 5HT1A stably expressed in HEK293T cell membrane incubated for 2 hrs by scintillation counting analysis; type: cell membranes
T4 sequence (P08908 whole entry): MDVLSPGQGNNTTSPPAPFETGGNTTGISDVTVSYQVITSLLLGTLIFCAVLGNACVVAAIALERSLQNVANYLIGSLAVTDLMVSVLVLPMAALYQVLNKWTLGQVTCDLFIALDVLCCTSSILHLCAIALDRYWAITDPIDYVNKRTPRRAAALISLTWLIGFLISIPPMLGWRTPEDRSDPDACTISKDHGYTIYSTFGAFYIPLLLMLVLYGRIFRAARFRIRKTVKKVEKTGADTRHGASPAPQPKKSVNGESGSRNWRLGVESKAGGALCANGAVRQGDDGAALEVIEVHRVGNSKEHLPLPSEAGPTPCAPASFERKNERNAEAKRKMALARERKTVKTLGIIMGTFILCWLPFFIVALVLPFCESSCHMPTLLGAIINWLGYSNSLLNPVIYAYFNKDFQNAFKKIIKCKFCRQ

Histamine H1 receptor = Histamine H1 receptor (Homo sapiens, UniProt P35367)
Histamine H1 receptor, sequence (P35367 whole entry): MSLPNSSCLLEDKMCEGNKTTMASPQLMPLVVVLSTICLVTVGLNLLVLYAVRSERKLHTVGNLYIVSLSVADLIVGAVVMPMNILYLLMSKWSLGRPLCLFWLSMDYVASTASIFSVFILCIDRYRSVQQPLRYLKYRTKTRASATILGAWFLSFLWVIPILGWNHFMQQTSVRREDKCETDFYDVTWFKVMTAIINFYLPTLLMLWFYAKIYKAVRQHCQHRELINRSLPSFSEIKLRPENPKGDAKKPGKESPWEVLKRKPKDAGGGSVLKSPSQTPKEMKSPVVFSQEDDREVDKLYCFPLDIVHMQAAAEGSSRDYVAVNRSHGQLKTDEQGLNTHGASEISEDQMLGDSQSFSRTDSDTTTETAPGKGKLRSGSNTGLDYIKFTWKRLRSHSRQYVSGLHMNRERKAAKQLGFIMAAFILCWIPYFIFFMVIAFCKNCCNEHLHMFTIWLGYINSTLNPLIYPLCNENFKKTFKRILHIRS

Beta-2 adrenergic receptor, sequence (P07550 whole entry): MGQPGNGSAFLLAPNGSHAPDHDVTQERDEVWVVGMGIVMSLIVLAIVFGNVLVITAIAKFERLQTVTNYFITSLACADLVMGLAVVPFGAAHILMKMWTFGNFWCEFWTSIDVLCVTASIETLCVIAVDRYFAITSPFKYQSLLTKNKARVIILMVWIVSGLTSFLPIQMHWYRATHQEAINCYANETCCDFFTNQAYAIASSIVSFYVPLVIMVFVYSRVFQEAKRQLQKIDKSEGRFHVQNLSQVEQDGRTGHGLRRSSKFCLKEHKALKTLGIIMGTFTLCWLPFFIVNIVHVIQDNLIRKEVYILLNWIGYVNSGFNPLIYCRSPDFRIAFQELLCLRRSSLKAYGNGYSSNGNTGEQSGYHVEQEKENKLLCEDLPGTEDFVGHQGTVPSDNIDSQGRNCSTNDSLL
Muscarinic acetylcholine receptor M3, sequence (P20309 whole entry): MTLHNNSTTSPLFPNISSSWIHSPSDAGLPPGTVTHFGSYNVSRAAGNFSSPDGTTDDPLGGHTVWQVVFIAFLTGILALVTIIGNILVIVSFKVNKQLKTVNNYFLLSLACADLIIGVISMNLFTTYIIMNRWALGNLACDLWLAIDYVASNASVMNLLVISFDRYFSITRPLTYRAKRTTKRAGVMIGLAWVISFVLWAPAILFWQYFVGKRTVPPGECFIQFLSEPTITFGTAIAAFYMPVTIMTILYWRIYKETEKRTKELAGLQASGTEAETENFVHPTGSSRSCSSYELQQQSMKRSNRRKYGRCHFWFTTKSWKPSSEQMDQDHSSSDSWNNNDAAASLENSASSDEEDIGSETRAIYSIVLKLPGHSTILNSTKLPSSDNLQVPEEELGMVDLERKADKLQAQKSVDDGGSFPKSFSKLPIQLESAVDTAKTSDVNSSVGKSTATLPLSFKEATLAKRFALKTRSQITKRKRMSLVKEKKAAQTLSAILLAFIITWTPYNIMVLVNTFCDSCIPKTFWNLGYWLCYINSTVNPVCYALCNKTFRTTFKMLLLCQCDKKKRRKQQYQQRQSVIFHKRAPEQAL

SMILES | Kd [1] [nM] | pKi [1] | Kd [2] [nM] | Kd [3] [nM] | pKi [3] | Kd [4] [nM] | pKi [4] | Kd [5] [nM] | pKi [5] | Kd [6] [nM] | pKi [6] | Kd (Histamine H1 receptor) [nM] | Ki (Histamine H1 receptor) [nM] | Ki [2] [nM]
N/C(=N\C(=O)NCc1ccccc1)NCCCc1nnc(N)s1 | 0.12 | < 5 | 0.1 | 0.25 | 6.07 | 0.6 | 5.9 | 0.07 | 4.4 | 0.08 | 4.56 | 4.5 | 5370 | –
CCCCCNC(=O)/N=C(\N)NCCCc1sc(N)nc1C | 0.12 | < 5 | 0.1 | 0.25 | 5.69 | 0.6 | 6.05 | 0.07 | 4.93 | 0.08 | 5.18 | – | – | > 10000
CCCCCNC(=O)/N=C(\N)NCCCc1nnc(N)s1.O=C(O)C(F)(F)F.O=C(O)C(F)(F)F | 0.12 | < 5 | 0.1 | 0.25 | 5.45 | 0.6 | 5.31 | 0.07 | 4.2 | 0.08 | 4.49 | 4.5 | 6460 | –
C[C@@H](NC(=O)/N=C(\N)NCCCc1ncn[nH]1)c1ccccc1 | 0.12 | < 5 | 0.1 | 0.25 | 5.72 | 0.6 | 6.07 | 0.07 | 4.45 | 0.08 | 4.29 | 4.5 | 7940 | > 10000
